{"data": "Results from different studies", "target": "Carbonic anhydrase 1 (CA1, Homo sapiens, UniProt P00915)", "observed": "enzyme activity", "action": "inhibitor", "note": "Compare with care: the assays were run in different laboratories. pKi: −log10 of the molar value."}
{"Structure (SMILES)": "COc1cc(C)c(/C=C/C(C)=C/C=C/C(C)=C/C(=O)O)c(C)c1C", "pKi": 5.11}
{"Structure (SMILES)": "O=C(Oc1ccc(Cl)cc1)c1ccc(=O)oc1", "test": "stopped-flow", "pKi": "< 4.00"}
{"Structure (SMILES)": "CC1(C(=O)Nc2nnc(S(N)(=O)=O)s2)CCC1", "test": "stopped-flow", "pKi": 6.48}
{"Structure (SMILES)": "Cc1cc(=O)oc2cc(OCCCCSC#N)ccc12", "test": "stopped-flow", "pKi": "< 4.00"}
{"Structure (SMILES)": "NS(=O)(=O)c1nnc(NC(=O)CN2CC3CCC2CC3)s1", "test": "stopped-flow", "pKi": 6.84}
{"Structure (SMILES)": "CN1CCC(=C2c3ccccc3CC(=O)c3sccc32)CC1", "pKi": 5.16}
{"Structure (SMILES)": "N#CSCCCCOc1ccc2c(-c3ccccc3)cc(=O)oc2c1", "test": "stopped-flow", "pKi": "< 4.00"}
{"Structure (SMILES)": "NS(=O)(=O)c1nnc(NC(=O)CCC2CCCCO2)s1 (centres unmarked)", "test": "stopped-flow", "pKi": 6.12}
{"Structure (SMILES)": "O=C(OCc1cn(-c2ccccc2)nn1)c1ccc(=O)oc1", "test": "stopped-flow", "pKi": "< 4.00"}
{"Structure (SMILES)": "CC1CCCC(C(=O)Nc2nnc(S(N)(=O)=O)s2)C1 (centres unmarked)", "test": "stopped-flow", "pKi": 7.08}
{"Structure (SMILES)": "O=C(O)c1cccc(=O)o1", "test": "stopped-flow", "pKi": "< 4.00"}
{"Structure (SMILES)": "CC1CCC(CC(=O)Nc2nnc(S(N)(=O)=O)s2)CC1 (centres unmarked)", "test": "stopped-flow", "pKi": 7.16}
{"Structure (SMILES)": "CN(C/C=C/C#CC(C)(C)C)Cc1cccc2ccccc12", "pKi": 4.69}
{"Structure (SMILES)": "C[n+]1cc(C(=O)[O-])ccc1O", "test": "stopped-flow", "pKi": "< 4.00"}
{"Structure (SMILES)": "CN(C)CCC(c1ccccc1)c1ccccn1 (centres unmarked)", "pKi": 4.86}
{"Structure (SMILES)": "C#CCNC(=O)c1ccc(=O)oc1", "test": "stopped-flow", "pKi": "< 4.00"}
{"Structure (SMILES)": "OCCOCCN1CCN(C(c2ccccc2)c2ccc(Cl)cc2)CC1 (centres unmarked)", "pKi": 4.99}
{"Structure (SMILES)": "CC(C)(C)CCC(=O)Nc1nnc(S(N)(=O)=O)s1", "test": "stopped-flow", "pKi": 6.57}
{"Structure (SMILES)": "Cn1cnc([N+](=O)[O-])c1Sc1ncnc2nc[nH]c12", "pKi": 4.90}
{"Structure (SMILES)": "CC1CCCCC1OC(=O)c1ccc(=O)oc1 (centres unmarked)", "test": "stopped-flow", "pKi": "< 4.00"}
